Drawing on ChEMBL document CHEMBL1125395, “Development of high-affinity 5-HT3 receptor antagonists. 1. Initial structure-activity relationship of novel benzamides” (J Med Chem, 1992), this text covers ED50, ED100 and Ki for 18 molecules.

Assay [1] has as its system Mustela putorius furo. The assay can be described thus: Antiemetic activity (intravenous administration) against cisplatin-induced emesis in ferret, as the dose required to reduce emetic episodes to 50% of control value. The assay is classed as functional. The gist of the method: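 Castrated male Fitch ferrets (1-2 kg, nonfasted), jugular catheter implanted ≥48 h prior. Compound in 0.9% saline iv (2 mL/kg) 30 min before and 45 min after cisplatin 3 mg/kg iv. Emetic episodes counted for 4 h post-cisplatin, % inhibition vs vehicle controls run in tandem; dose halving episodes from 4-10 animals/dose, ≥3 doses, 95% confidence limits.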

In assay [2] the test system is Mustela putorius furo. The assay can be described thus: Antiemetic activity (oral administration) against cisplatin-induced emesis in ferret, as the dose required to increase latency to first emetic bout by 50%. The assay is classed as functional. In outline:
(§1)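 Nonfasted castrated male Fitch ferrets (1-2 kg), each used once. Drug dissolved/suspended in 0.5% methylcellulose in gelatin capsule, given po 60 min before cisplatin 3 mg/kg iv (via jugular catheter). Vehicle controls in tandem. Observed 4 h; emetic episodes and latency to first bout recorded. ED50 from 3-12 animals per dose, at least 3 doses, with 95% confidence limits.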

In assay [3] the test system is Mustela putorius furo. The assay can be described thus: Antiemetic activity (oral administration) against cisplatin-induced emesis in ferret, as the dose required to reduce emetic episodes to 50% of control value. The assay is classed as functional. In outline: as §1
Assay [4] relates to Mustela putorius furo. Briefly: Antiemetic activity (intravenous administration) against cisplatin-induced emesis in ferret, as the dose required to increase latency to first emetic bout by 100%. The assay is classed as functional. In outline:
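Nonfasted castrated male Fitch ferrets (1-2 kg) with jugular vein catheter implanted under pentobarbital ≥48 h earlier. Drug in 0.9% saline, 2 mL/kg iv, 30 min before and 45 min after cisplatin (3 mg/kg iv). Emetic latency recorded over 4 h; % increase vs tandem vehicle; dose raising mean latency 100%. 3-12 ferrets/dose, ≥3 doses, 95% confidence limits.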

Assay [5] has as its target T1, Serotonin 3 (5-HT3) receptor (Rattus norvegicus, UniProt P35563+Q9JJ16).
T1 sequence (P35563 whole entry): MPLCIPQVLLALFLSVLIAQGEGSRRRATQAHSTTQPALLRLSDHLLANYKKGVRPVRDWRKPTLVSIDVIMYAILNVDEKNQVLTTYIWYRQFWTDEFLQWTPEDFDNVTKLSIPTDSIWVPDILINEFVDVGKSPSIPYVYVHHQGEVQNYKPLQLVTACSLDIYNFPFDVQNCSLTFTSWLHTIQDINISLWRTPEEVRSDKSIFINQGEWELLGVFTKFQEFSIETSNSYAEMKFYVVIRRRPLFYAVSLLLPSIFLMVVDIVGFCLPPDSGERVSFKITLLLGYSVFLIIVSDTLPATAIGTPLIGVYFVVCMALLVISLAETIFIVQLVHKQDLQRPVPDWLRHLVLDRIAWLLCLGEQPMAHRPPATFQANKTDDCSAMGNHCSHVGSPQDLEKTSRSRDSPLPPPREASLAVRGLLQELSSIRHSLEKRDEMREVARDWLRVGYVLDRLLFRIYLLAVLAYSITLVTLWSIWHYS
T1 sequence (Q9JJ16 whole entry): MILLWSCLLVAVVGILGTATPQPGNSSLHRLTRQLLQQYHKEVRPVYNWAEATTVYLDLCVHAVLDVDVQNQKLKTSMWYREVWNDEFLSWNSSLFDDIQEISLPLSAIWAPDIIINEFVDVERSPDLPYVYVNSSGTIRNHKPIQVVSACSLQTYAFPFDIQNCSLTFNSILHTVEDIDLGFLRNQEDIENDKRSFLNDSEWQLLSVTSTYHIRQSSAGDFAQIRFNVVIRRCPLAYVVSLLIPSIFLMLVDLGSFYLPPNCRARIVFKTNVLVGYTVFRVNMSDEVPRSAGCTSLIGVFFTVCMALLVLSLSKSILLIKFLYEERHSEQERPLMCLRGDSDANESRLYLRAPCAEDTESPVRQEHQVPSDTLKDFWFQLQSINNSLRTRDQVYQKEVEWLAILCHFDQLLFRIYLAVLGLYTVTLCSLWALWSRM
Briefly: Displacement of the 5-hydroxytryptamine 3 receptor ligand [3H]GR-65630 from rat brain cortical membranes. The assay is classed as cell membranes, Membrane. In outline:
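Entorhinal cortex from frozen rat brains homogenized, spun 40000g 10 min in HEPES buffer (25 mM HEPES, CaCl2 5 mM, pH 7.4). Filtration, Tris pH 7.7 washes, scintillation counting. Four-six concentrations in triplicate; Ki via Cheng-Prusoff.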

As usually defined, the ED50 is the dose at which the effect has come halfway, by size or by number of responders. A low value points to greater potency. `Cc1nccn1CC1CCc2c(c3ccccc3n2C)C1=O` (stereo unspecified) [ONDANSETRON]: the ED50 in assay [1] is 0.008 mg/kg; in assay [2] it was 0.031 mg/kg; in assay [3], 0.28 mg/kg. Also, the ED100 in assay [4] worked out at 0.015 mg/kg.
The term Ki denotes the dissociation constant of the complex between target and ligand, obtained from inhibition or displacement. High values mean weaker binding, low ones tighter binding. In assay [5], `O=C(NC1CCN2CCCC1C2)c1cc(Cl)cc2c1OCCCC2` (stereo unspecified) had a Ki of 63 nM.
As for `CN1C2CCCC1CC(NC(=O)c1nn(C)c3ccccc13)C2` (stereo unspecified) [GRANISETRON], the median effective dose (ED50) amounted to 0.226 mg/kg in assay [1], 0.117 mg/kg in assay [2] and 0.119 mg/kg in assay [3]. The molecule also had an ED100 in assay [4] of 0.082 mg/kg.
In assay [5], `COc1cc(N)c(Cl)cc1C(=O)NC1CN2CCC1CC2` (stereo unspecified) [ZACOPRIDE] had a Ki of 1.5 nM.
Turning to `O=C(NC1CN2CCC1CC2)c1cc(Cl)cc2c1OCCCC2` (stereo unspecified), the affinity in assay [5] corresponds to a Ki of 1.22 nM.
As for `O=C(N[C@H]1CN2CCC1CC2)c1cc(Cl)cc2c1OC1(CCCCC1)C2`, the Ki in assay [5] stood at 0.89 nM. Besides, in assay [1], the ED50 was determined as 0.099 mg/kg. The same molecule displayed an ED100 in assay [4] of 0.055 mg/kg.
In assay [5], `CCC(C)Oc1c(C(=O)NC2CN3CCC2CC3)cc(Cl)cc1C1CCCCC1` (stereo unspecified) registered a Ki greater than 30 nM.
With `CC1(C)CCCc2cc(Cl)cc(C(=O)NC3CN4CCC3CC4)c2O1` (stereo unspecified), the affinity in assay [5] corresponds to a Ki of 15.6 nM.
In assay [5], `O=C(N[C@@H]1CN2CCC1CC2)c1cc(Cl)cc2c1OC1(CCCCC1)C2` yielded an inhibition constant Ki of 0.19 nM. Besides, the ED50 in assay [1] worked out at 0.009 mg/kg; in assay [2] it was 0.004 mg/kg; in assay [3], 0.009 mg/kg. Moreover, in assay [4], the ED100 was 0.005 mg/kg.
The molecule `CN1CC2CCC1CC(OC(=O)c1c[nH]c3ccccc13)C2` (stereo unspecified) yielded a Ki in assay [5] of 1.66 nM.
On the same count and under the same terms, the figure for `O=C(NC1CN2CCC1CC2)c1cc(Br)cc2c1OCCCC2` (stereo unspecified) is 2.16 nM.
In assay [5], `CCN(CC)CCNC(=O)c1cc(Cl)c(N)cc1OC` [METOCLOPRAMIDE] had an inhibitory constant (Ki) of 995 nM. For the same molecule, the 50% effective dose (ED50) in assay [1] is 1.45 mg/kg; in assay [2], greater than 5 mg/kg; in assay [3], 6.17 mg/kg. In addition, the ED100 in assay [4] is 2.1 mg/kg.
Consider `COc1c(C(=O)NC2CN3CCC2CC3)cc(Cl)cc1C1CCCCC1` (stereo unspecified), for which, in assay [5], the inhibitory constant (Ki) came to 6.09 nM.
With `O=C(NC1CN2CCC1CC2)c1cc(Cl)cc2c1OC1(CCCCC1)C2` (stereo unspecified), the inhibition constant Ki in assay [5] worked out at 1.07 nM. The molecule further displayed a median effective dose (ED50) in assay [1] of 0.002 mg/kg. Further, the ED100 in assay [4] came out at 0.006 mg/kg.
Regarding `Nc1c(Cl)cc2c(c1C(=O)NC1CN3CCC1CC3)OCCCC2` (stereo unspecified), in assay [5], the Ki was greater than 100 nM.
`O=C(NC1CN2CCC1CC2)c1cccc2c1OCCCC2` (stereo unspecified) came in with an inhibition constant (Ki) in assay [5] of 13.8 nM.
For `O=C(NC1CN2CCC1CC2)c1cc(Cl)cc2c1OCCCCC2` (stereo unspecified), the affinity in assay [5] corresponds to a Ki of 4.7 nM.
Regarding `COc1ccc(Cl)cc1C(=O)NC1CN2CCC1CC2` (stereo unspecified), the Ki in assay [5] came out at 46.8 nM.
